The values that follow come from ChEMBL document CHEMBL2439995, “Synthesis and Evaluation of Quinazolone Derivatives as a New Class of c-KIT G-Quadruplex Binding Ligands” (ACS Med Chem Lett, 2013).

A word on the inhibition: it is the percentage by which the read-out fell short of the control. As a reminder, the ΔTm is the shift of the melting midpoint relative to a reference. By IC50 is commonly meant the concentration that gives 50% inhibition. What is called Kd is the equilibrium constant for the complex coming apart.

Assay [1] has as its system MCF7. Briefly: Binding affinity to full length wild type c-KIT1 G-quadruplex DNA isolated from human MCF7 cells after 48 hrs by dual luciferase reporter gene assay. Format: cell-based. Put shortly: (§1)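 MCF-7 cells transiently transfected with a luciferase plasmid carrying the full-length wild-type c-KIT promoter or its mutant, plus pRL-TK. Cells treated 48 h with compound at 2.5 µM or a range of concentrations. Firefly signal normalized to pRL-TK, expressed relative to untreated cells (100%). Triplicates, three independent experiments, standard error.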
For orientation: A reporter such as luciferase makes a cellular process visible.

Assay [2] can be described thus: Binding affinity to F-c-KIT1-T G-quadruplex DNA (unknown origin) assessed as change in melting temperature at 5 uM by FRET assay.
Assay [3] in a line: Binding affinity to F-c-KIT2-T G-quadruplex DNA (unknown origin) assessed as change in melting temperature at 5 uM by FRET assay.
Assay [4] concerns MCF7. Briefly: Binding affinity to c-KIT2 mutant G-quadruplex DNA isolated from human MCF7 cells at 2.5 uM after 48 hrs by dual luciferase reporter gene assay. Format: cell-based. Put shortly: as §1
The subject of assay [5] is MCF7. Briefly: Binding affinity to c-KIT2 mutant G-quadruplex DNA isolated from human MCF7 cells at 5 uM after 48 hrs by dual luciferase reporter gene assay relative to control. Format: cell-based. Put shortly:
as §1

The test system of assay [6] is MCF7. Briefly: Binding affinity to full length wild type c-KIT1 G-quadruplex DNA isolated from human MCF7 cells at 2.5 uM after 48 hrs by dual luciferase reporter gene assay. It counts as cell-based. Put shortly: as §1
Assay [7] has as its system HGC-27. Briefly: Downregulation of c-KIT mRNA expression in HGC27 cells at 2.5 uM after 24 hrs by RT-PCR analysis relative to control. Format: functional, Homo sapiens. Put shortly:
(§2)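 HGC-27 gastric carcinoma cells treated 24 h at final 1.25, 2.5 or 5 µM. c-KIT mRNA quantified by RT-PCR against β-actin, relative to control.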

The nature of assay [8]: Binding affinity to F10T duplex DNA (unknown origin) assessed as change in melting temperature at 5 uM by FRET assay.
For assay [9], the system named is HGC-27. Briefly: Cytotoxicity against HGC27 cells assessed as cell viability after 48 hrs by MTT assay. Format: functional, cell-based. As to conditions: Homo sapiens, HGC-27, 48 h. Background: Formazan colour is commonly taken as a measure of viable cells.
Assay [10] concerns MCF7. Briefly: Binding affinity to c-KIT1 mutant G-quadruplex DNA isolated from human MCF7 cells at 5 uM after 48 hrs by dual luciferase reporter gene assay relative to control. Format: cell-based. Put shortly:
as §1

For assay [11], the system named is MCF7. Briefly: Binding affinity to full length wild type c-KIT1 G-quadruplex DNA isolated from human MCF7 cells at 5 uM after 48 hrs by dual luciferase reporter gene assay relative to control. It counts as cell-based. Put shortly: as §1
For assay [12], the system named is HGC-27. Briefly: Downregulation of c-KIT mRNA expression in HGC27 cells after 24 hrs by RT-PCR analysis relative to control. Format: functional, cell-based. As to conditions: Homo sapiens. Put shortly: as §2
In assay [13] the test system is MCF7. Briefly: Binding affinity to full length wild type c-KIT2 G-quadruplex DNA isolated from human MCF7 cells at 2.5 uM after 48 hrs by dual luciferase reporter gene assay. Format: cell-based. Put shortly: as §1
Assay [14] relates to MCF7. Briefly: Binding affinity to full length wild type c-KIT2 G-quadruplex DNA isolated from human MCF7 cells after 48 hrs by dual luciferase reporter gene assay. It counts as cell-based. Put shortly: as §1
The subject of assay [15] is HGC-27. Briefly: Downregulation of c-KIT mRNA expression in HGC27 cells at 5 uM after 24 hrs by RT-PCR analysis relative to control. Format: functional, Homo sapiens. Put shortly:
as §2

The nature of assay [16]: Binding affinity to biotinylated c-KIT1 G-quadruplex DNA (unknown origin) by surface plasmon resonance method. Put shortly: (§3)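 SPR binding to immobilized c-KIT1 G-quadruplex or duplex DNA, ligand injected at various concentrations, up to 20 µM. KD obtained by global fitting of the kinetic data to a 1:1 Langmuir binding model.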
A general note: Surface plasmon resonance follows binding to a sensor surface in real time, without labels.

A short description of assay [17]: Binding affinity to duplex DNA (unknown origin) up to 20 uM by surface plasmon resonance method. Put shortly: as §3
Assay [18] deals with MCF7. Briefly: Binding affinity to c-KIT1 mutant G-quadruplex DNA isolated from human MCF7 cells at 2.5 uM after 48 hrs by dual luciferase reporter gene assay. It counts as cell-based. Put shortly: as §1
The nature of assay [19]: Binding affinity to c-KIT2 G-quadruplex DNA (unknown origin) at 25 uM by CD spectrophotometric analysis. Put shortly: (§4)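 Circular dichroism spectra of 5 µM c-KIT1 or c-KIT2 oligonucleotide in 10 mM Tris–HCl, pH 7.2, 100 mM KCl, recorded with and without 25 µM ligand. Bands near 263 nm (positive) and 240 nm (negative) monitored.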
Assay [20] has as its system HGC-27. Briefly: Downregulation of c-KIT mRNA expression in HGC27 cells at 1.25 uM after 24 hrs by RT-PCR analysis relative to control. Format: functional, Homo sapiens. Put shortly: as §2
In assay [21] the test system is MCF7. Briefly: Binding affinity to full length wild type c-KIT2 G-quadruplex DNA isolated from human MCF7 cells at 5 uM after 48 hrs by dual luciferase reporter gene assay relative to control. It counts as cell-based. Put shortly:
as §1

The nature of assay [22]: Binding affinity to c-KIT1 G-quadruplex DNA (unknown origin) at 25 uM by CD spectrophotometric analysis. Put shortly: as §4

Active and inactive are the calls of the source. The calls are words filed in the database; no cut-off is given here.

For `CCN(CC)CCNC(=O)c1ccc(/C=C/c2nc3cc(N4CCN(C)CC4)c(F)cc3c(=O)n2-c2ccccc2)cc1`, the inhibition entry in the assay on MCF7 [1] is “Dose-dependent effect”; with MCF7 [5], 20%; in the assay on MCF7 [10], 20%; in the assay with MCF7 [11], 37%; in the assay on MCF7 [14], “Dose-dependent effect”; in the assay with MCF7 [21], 37%. Also, the ΔTm in assay [2] was found to be 13.4 °C; in [3], 14.3 °C; in assay [8] it was 0.4 °C. Besides, the inhibition entry with MCF7 [4] and in the assay with MCF7 [18] was “inactive” each time. The inhibition entry with MCF7 [6] and in the assay with MCF7 [13] was “Active” each time. For the same molecule, the Activity was 10.4% in the assay on HGC-27 [7], “Dose-dependent effect” in the assay on HGC-27 [12], 35.7% in the assay with HGC-27 [15] and 5.7% with HGC-27 [20]. Further, the IC50 with HGC-27 [9] stood at 8.6 µM. The molecule also had a Kd in assay [16] of 1.37 µM. Besides, the result in assay [17] was inactive. Further, the outcome in assay [19] and in assay [22] was Active.
Consider `CCN(CC)CC(=O)Nc1ccc(/C=C/c2nc3cc(N4CCN(C)CC4)c(F)cc3c(=O)n2-c2ccccc2)cc1`, for which the figures for the ΔTm in assay [2], in assay [3] and in assay [8] were 5.5 °C, 7.8 °C and 0 °C, respectively. In addition, the inhibition entry in the assay on MCF7 [4] and in the assay with MCF7 [18] was “inactive” each time. Further, the inhibition result in the assay on MCF7 [6] and in the assay with MCF7 [13] was “Active” each time. Besides, the IC50 in the assay on HGC-27 [9] was determined as 18.4 µM.
As to `CN1CCN(c2cc3nc(/C=C/c4ccc(NC(=O)CN5CCCCC5)cc4)n(-c4ccccc4)c(=O)c3cc2F)CC1`, the ΔTm is 4.2 °C in assay [2], 7.5 °C in assay [3] and 0.1 °C in [8]. In addition, the inhibition entry with MCF7 [4] and in the assay with MCF7 [18] was “inactive” in each case. Also, the inhibition entry with MCF7 [6] and in the assay with MCF7 [13] was “Active” each time. In addition, the IC50 in the assay with HGC-27 [9] turned out to be 1.3 µM.
On to `CN(C)CCNC(=O)c1ccc(/C=C/c2nc3cc(N4CCN(C)CC4)c(F)cc3c(=O)n2-c2ccccc2)cc1`, for which the ΔTm in assay [2] was 15.1 °C; in assay [3], 15.9 °C; in assay [8], 0.5 °C. Besides, the inhibition entry in the assay on MCF7 [4] and with MCF7 [18] was “inactive” in each case. Moreover, the inhibition entry in the assay on MCF7 [6] and with MCF7 [13] was “Active” in each case. The IC50 in the assay on HGC-27 [9] is 21.2 µM. This molecule gave a Kd in assay [16] of 1.16 µM. The outcome in [17] was inactive.
Turning to `CN1CCN(c2cc3nc(/C=C/c4ccc(C(=O)NCCN5CCCC5)cc4)n(-c4ccccc4)c(=O)c3cc2F)CC1`, the ΔTm in [2] came out at 12.3 °C; in assay [3], 13.4 °C; in assay [8], 0.4 °C. Also, the inhibition result in the assay on MCF7 [4] and in the assay with MCF7 [18] was “inactive” in each case. Moreover, the inhibition entry in the assay with MCF7 [6] and with MCF7 [13] was “Active” throughout. For the same molecule, in the assay with HGC-27 [9], the IC50 amounted to 17.2 µM. Besides, in assay [16], the Kd amounted to 15.7 µM. In [17], the result was inactive.
`Cc1ccc(NC(=O)c2ccc(CN3CCN(C)CC3)cc2)cc1Nc1nccc(-c2cccnc2)n1` [IMATINIB]: the IC50 with HGC-27 [9] is 3.8 µM.
Turning to `CN1CCN(c2cc3nc(/C=C/c4ccc(C(=O)NCCCN5CCCC5)cc4)n(-c4ccccc4)c(=O)c3cc2F)CC1`, the ΔTm was 15.9 °C in assay [2], 16.8 °C in assay [3] and 0.4 °C in assay [8]. The inhibition entry in the assay on MCF7 [4] and in the assay with MCF7 [18] was “inactive” in each case. Also, the inhibition entry in the assay with MCF7 [6] and in the assay with MCF7 [13] was “Active” throughout. The IC50 with HGC-27 [9] stood at 12.3 µM. For the same molecule, the affinity in [16], expressed as Kd, was 1.99 µM. For the same molecule, in [17], the outcome was inactive.
Consider `CN1CCN(c2cc3nc(/C=C/c4ccc(NC(=O)CCN5CCCCC5)cc4)n(-c4ccccc4)c(=O)c3cc2F)CC1`, for which the ΔTm was 10.7 °C in assay [2], 12.6 °C in [3] and 0 °C in assay [8]. Besides, the inhibition result in the assay with MCF7 [4] and with MCF7 [18] was “inactive” throughout. The inhibition entry with MCF7 [6] and in the assay with MCF7 [13] was “Active” throughout. For the same molecule, in the assay with HGC-27 [9], the IC50 stood at 8.2 µM. Also, the Kd in assay [16] came to 0.916 µM. Further, the result in [17] was inactive.
As to `CN1CCN(c2cc3nc(/C=C/c4ccc(NC(=O)CN5CCCC5)cc4)n(-c4ccccc4)c(=O)c3cc2F)CC1`, the results for the ΔTm in assay [2], in assay [3] and in assay [8] were 6.4 °C, 9.4 °C and 0 °C, respectively. Also, the inhibition result with MCF7 [4] and with MCF7 [18] was “inactive” in each case. Further, the inhibition entry with MCF7 [6] and with MCF7 [13] was “Active” each time. Besides, in the assay on HGC-27 [9], the IC50 worked out at 2.3 µM. This molecule came in with a Kd in assay [16] of 0.784 µM. The result in assay [17] was inactive.
As to `CCN(CC)CCC(=O)Nc1ccc(/C=C/c2nc3cc(N4CCN(C)CC4)c(F)cc3c(=O)n2-c2ccccc2)cc1`, the inhibition entry is “Dose-dependent effect” in the assay with MCF7 [1]; 22% with MCF7 [5]; 22% in the assay on MCF7 [10]; 45% in the assay on MCF7 [11]; “Dose-dependent effect” with MCF7 [14]; 45% in the assay on MCF7 [21]. Moreover, the ΔTm turned out to be 11.1 °C in assay [2], 13.6 °C in assay [3] and 0 °C in assay [8]. The inhibition entry with MCF7 [4] and with MCF7 [18] was “inactive” each time. In addition, the inhibition result in the assay with MCF7 [6] and in the assay on MCF7 [13] was “Active” throughout. In addition, the Activity in the assay on HGC-27 [7] is 22.8%; with HGC-27 [12], “Dose-dependent effect”; in the assay with HGC-27 [15], 52.5%; in the assay on HGC-27 [20] it was 4.9%. Moreover, the IC50 with HGC-27 [9] turned out to be 6.8 µM. The same molecule yielded a Kd in [16] of 0.612 µM. For the same molecule, the outcome in assay [17] was inactive. The result in [19] and in assay [22] was Active.
Regarding `CN1CCN(c2cc3nc(/C=C/c4ccc(NC(=O)CCN5CCCC5)cc4)n(-c4ccccc4)c(=O)c3cc2F)CC1`, the ΔTm worked out at 11.3 °C in assay [2], 12.4 °C in assay [3] and 0 °C in assay [8]. Further, the inhibition entry in the assay with MCF7 [4] and in the assay on MCF7 [18] was “inactive” throughout. Further, the inhibition entry in the assay on MCF7 [6] and in the assay on MCF7 [13] was “Active” throughout. Besides, in the assay with HGC-27 [9], the IC50 was 13.4 µM. In addition, in assay [16], the affinity, expressed as Kd, was 1.88 µM. Further, the outcome in assay [17] was inactive.
